# According to PMC5407101 (Pharmacognosy Magazine, 2017):
# Legend:
# Format in all cases: in vitro ADME
# [1] = system: UDP-glucuronosyltransferases (UGTs) in rat liver microsomes; assay: Kinetic analysis for 4-MU glucuronidation in RLM
# In short: (§1)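 Microsomes from livers or kidneys of untreated male Sprague-Dawley rats. Protein was 0.1 mg mL–1 (RLM) or 0.125 mg mL–1 (RKM), pre-treated on ice for 5 min with Triton X-100 (0.1 μL mg–1 RLM; 0.2 μL mg–1 RKM), in Tris-HCl pH 7.4 with MgCl2. 4-MU ranged 0-10 mM. After 5 min at 37°C, UDPGA started the 15-min reaction, stopped with TCA. 4-MUG was measured by C18 HPLC-UV at 316 nm. Km and Vmax came from a Michaelis-Menten fit.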
# [2] = system: UDP-glucuronosyltransferases (UGTs) in rat kidneys microsomes; assay: Kinetic analysis for 4-MU glucuronidation in RKM
# In short: as §1
# [3] = system: UDP-glucuronosyltransferases (UGTs) in rat liver microsomes; assay: Inhibition of 4-MU glucuronidation assay in RLM; settings: for fold more potent inhibition of 4-MU glucuronidation with RLM than with RKM: ratio of IC50 RKM/RLM
# [4] = system: UDP-glucuronosyltransferases (UGTs) in rat liver microsomes; assay: Kinetic analysis for p-NP glucuronidation in RLM
# In short: (§2)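 RLM or RKM (5 mg mL–1) was pre-treated on ice for 5 min with Triton X-100 (0.25 v/v % RLM; 0.125 v/v % RKM). Incubation was in Tris-HCl pH 7.4 with MgCl2, at seven p-NP levels (0-3,000 µM), started with UDPGA, 37°C for 30 min. The reaction was stopped with TCA and alkalinised with NaOH, and read at 405 nm. Glucuronidated p-NP was taken as blank minus unreacted, per protein and time. Km and Vmax came from a Michaelis-Menten fit.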
# [5] = system: UDP-glucuronosyltransferases (UGTs) in rat kidneys microsomes; assay: Kinetic analysis for p-NP glucuronidation in RKM
# In short: as §2
# [6] = read-out: Km of p-NP glucuronidation, Michaelis-Menten
structure (smiles),measurement,setting,value
"Cc1cc(=O)oc2cc(O)ccc12 [4-MU, 4-methylumbelliferone]",Vmax of 4-MU glucuronidation,"[1]; Michaelis-Menten, no inhibitor",27.87 ± 1.08 nmol min^–1 mg^–1
same,Km,"[1]; read-out: Km of 4-MU glucuronidation, Michaelis-Menten, no inhibitor",104 ± 20 µM
same,Vmax of 4-MU glucuronidation,[2]; Michaelis-Menten,12.01 ± 0.12 nmol min^–1 mg^–1
same,Km,"[2]; read-out: Km of 4-MU glucuronidation, Michaelis-Menten",101 ± 6 µM
COc1cc(C=O)cc(OC)c1O [Syringaldehyde],"fold higher IC50 in comparison with vanillin, 4-MU UGT inhibition",[3]; RLM,120 fold
same,fold more potent inhibition of 4-MU glucuronidation with RLM than with RKM,[3],1.2 fold
COc1cc(C=O)ccc1O [Vanillin],fold more potent inhibition of 4-MU glucuronidation with RLM than with RKM,[3],2.6 fold
"O=[N+]([O-])c1ccc(O)cc1 [p-NP, p-nitrophenol]",Vmax of p-NP glucuronidation,[4]; Michaelis-Menten,43.04 ± 1.64 nmol min^–1 mg^–1
same,Km,[4]; [6],860 ± 86.8 µM
same,Vmax of p-NP glucuronidation,[5]; Michaelis-Menten,9.320 ± 1.11 nmol min^–1 mg^–1
same,Km,[5]; [6],857 ± 68.3 µM
